Test results taken from ChEMBL document CHEMBL3244281, “Antiviral activity of some beta-diketones. 3. Aryl bis(beta-diketones). Antiherpetic activity” (1978).
Converted amounts (≈) assume the structure as drawn. The source made the active and inactive calls. No cut-off for these calls is given here.

Columns and labels:
Human alphaherpesvirus 1 [1] = assay: Antiviral activity against HSV1; assay type: functional
Human alphaherpesvirus 1 [2] = assay: Antiherpetic activity against HSV1 AA infected in guinea pig skin assessed as reduction of scab formation at 2% administered 24 hrs after infection as vanishing cream base daily 5 times for 4 days; assay type: functional, organism-based
Procedure, shortened: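 Guinea pigs had HSV-1 applied to shaved, epilated flanks: 0.1 mL tissue-culture virus (titer 10^6.25 TCID50) driven in by multiple vaccination-gun punctures. A 2% vanishing-cream preparation was applied topically from 24 h postinfection, five times daily for 4 days. Placebo-treated animals served as controls. Two scorers rated vesicles and followed lesions and scabbing to day 7.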

Human alphaherpesvirus 2 [3] = assay: Antiviral activity against HSV2 Curtis infected in monkey BSC-1 cells assessed as reduction of plaque formation at 4 ug/ml after 4 days using crystal violet staining relative to control; assay type: functional; conditions: Human alphaherpesvirus 2, Curtis, BSC-1, in Primates, 96 h
Procedure, shortened: (§1)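 BSC-1 monolayers, 4 days old and confluent, were infected with 20-60 PFU in MEM + 2% FCS. They were overlaid with agar (1% ionagar + 2× M-199 + 5% FCS) containing compound, four flasks per condition. Uninfected monolayers with compound served as controls. Flasks were incubated inverted at 37 °C for 4 days, formalin-fixed overnight at 4 °C and crystal violet-stained. Mean plaque count gave % reduction versus infected untreated cultures.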

Human alphaherpesvirus 2 [4] = assay: Antiviral activity against HSV2 Curtis infected in monkey BSC-1 cells assessed as reduction of plaque formation at 2 ug/ml after 4 days using crystal violet staining relative to control; assay type: functional; conditions: Human alphaherpesvirus 2, Curtis, BSC-1, in Primates, 96 h; procedure, shortened: as §1
Human alphaherpesvirus 2 [5] = assay: Antiviral activity against HSV2 Curtis infected in monkey BSC-1 cells assessed as reduction of plaque formation at 3 ug/ml after 4 days using crystal violet staining relative to control; assay type: functional; conditions: Human alphaherpesvirus 2, Curtis, BSC-1, 96 h; procedure, shortened: as §1
Human alphaherpesvirus 1 [6] = assay: Antiviral activity against HSV1 Sheely infected in monkey BSC-1 cells assessed as reduction of plaque formation at 4 ug/ml after 4 days using crystal violet staining relative to control; assay type: functional; conditions: Human alphaherpesvirus 1, Sheely, BSC-1, in Primates, 96 h; procedure, shortened: as §1
Human alphaherpesvirus 1 [7] = assay: Antiviral activity against HSV1 Sheely infected in monkey BSC-1 cells assessed as reduction of plaque formation at 2 ug/ml after 4 days using crystal violet staining relative to control; assay type: functional; conditions: Human alphaherpesvirus 1, Sheely, BSC-1, in Primates, 96 h; procedure, shortened: as §1
Human alphaherpesvirus 1 [8] = assay: Antiviral activity against HSV1 Sheely infected in monkey BSC-1 cells assessed as reduction of plaque formation at 3 ug/ml after 4 days using crystal violet staining relative to control; assay type: functional; conditions: Human alphaherpesvirus 1, Sheely, BSC-1, in Primates, 96 h; procedure, shortened: as §1
Human alphaherpesvirus 2 [9] = assay: Antiviral activity against HSV2

Structure (SMILES)	MIC (Human alphaherpesvirus 1 [1]) [µg/mL]	MIC (Human alphaherpesvirus 2 [9])	also measured
CCC(=O)C(CCCCCCCOc1ccc(OCCCCCCCC(C(=O)CC)C(=O)CC)cc1)C(=O)CC	25 (≈ 44.7 µM)		
CCC(=O)C(CCCCCCOc1ccc(OCCCCCCC(C(=O)CC)C(=O)CC)cc1)C(=O)CC	6 (≈ 11.3 µM)		Activity (Human alphaherpesvirus 1 [2]): Active; inhibition at 4 µg/mL (Human alphaherpesvirus 2 [3]): 93%; inhibition at 2 µg/mL (Human alphaherpesvirus 2 [4]): 18%; inhibition at 3 µg/mL (Human alphaherpesvirus 2 [5]): 59%; inhibition at 4 µg/mL (Human alphaherpesvirus 1 [6]): 89%; inhibition at 2 µg/mL (Human alphaherpesvirus 1 [7]): 21%; inhibition at 3 µg/mL (Human alphaherpesvirus 1 [8]): 43%
CCC(=O)C(CCCCCCOc1cccc(OCCCCCCC(C(=O)CC)C(=O)CC)c1)C(=O)CC	12 (≈ 22.6 µM)		
CCC(=O)C(CCCOc1ccc(OCCCC(C(=O)CC)C(=O)CC)cc1)C(=O)CC		inactive	
CCC(=O)C(CCCCCCOc1ccc(OCCCCCCC(C(=O)CC)C(=O)CC)c(C)c1)C(=O)CC	25 (≈ 45.9 µM)		
CCC(=O)C(CCCCCOc1ccc(OCCCCCC(C(=O)CC)C(=O)CC)cc1)C(=O)CC	3 (≈ 5.97 µM)		
CCC(=O)C(CCCCCCCCOc1ccc(OCCCCCCCCC(C(=O)CC)C(=O)CC)cc1)C(=O)CC		inactive	
CCC(=O)C(CCCCOc1ccc(OCCCC(C(=O)CC)C(=O)CC)cc1)C(=O)CC		inactive	
CCC(=O)C(CCCCCCOc1cc(Cl)c(OCCCCCCC(C(=O)CC)C(=O)CC)cc1Cl)C(=O)CC	6 (≈ 10 µM)		
CCC(=O)C(CCCCOc1ccc(OCCCCC(C(=O)CC)C(=O)CC)cc1)C(=O)CC	3 (≈ 6.32 µM)		
CCC(=O)C(CCCCCOc1ccc(OCCCCC(C(=O)CC)C(=O)CC)cc1)C(=O)CC		inactive	
CCC(=O)C(CCCCCCOc1ccc(OCCCCCCC(C(=O)CC)C(=O)CC)c(Cl)c1)C(=O)CC	6 (≈ 10.6 µM)		
